Assay results published in ChEMBL document CHEMBL1781959, “Synthesis and in vitro antitumor activity of substituted quinazoline and quinoxaline derivatives: search for anticancer agent” (Eur J Med Chem, 2011).

Tested on: NCI-H226
Experiment: Growth inhibition of human NCI-H226 cells after 48 hrs by SRB assay
Assay type: functional
Conditions: NCI-H226, 48 h
Outline: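 NCI 60-panel five-dose assay at 0.01, 0.1, 1, 10 and 100 μM. Cells in RPMI 1640 with 5% FBS and 2 mM L-glutamine, preincubated 24 h, with time-zero plates TCA-fixed. Drug exposure 48 h at 37 °C. Read by SRB staining at 515 nm. GI50 is the concentration where [(Ti−Tz)/(C−Tz)]×100 = 50, taken from log concentration versus % growth curves.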

Work on `O=c1c2ccccc2nc(-c2ccco2)n1/N=C/c1ccccc1Cl` yielded a GI50 of 4.12 µM and a TGI of over 100 µM.
